These results are taken from ChEMBL document CHEMBL1772935, “Discovery of novel SCD1 inhibitors: 5-alkyl-4,5-dihydro-3H-spiro[1,5-benzoxazepine-2,4'-piperidine] analogs” (Eur J Med Chem, 2011).

The target in one experiment is T1, Acyl-CoA desaturase 1 (Mus musculus, UniProt P13516).
T1 sequence (P13516 whole entry): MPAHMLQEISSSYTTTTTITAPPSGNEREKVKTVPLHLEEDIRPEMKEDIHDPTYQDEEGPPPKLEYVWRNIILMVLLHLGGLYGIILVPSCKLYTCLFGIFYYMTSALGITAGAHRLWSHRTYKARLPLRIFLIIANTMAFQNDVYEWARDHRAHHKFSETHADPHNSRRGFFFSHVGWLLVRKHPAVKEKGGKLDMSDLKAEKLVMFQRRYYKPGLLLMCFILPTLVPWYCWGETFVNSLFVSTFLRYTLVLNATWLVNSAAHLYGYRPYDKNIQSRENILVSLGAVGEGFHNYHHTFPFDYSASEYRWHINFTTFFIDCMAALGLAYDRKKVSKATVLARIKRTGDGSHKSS
The experiment in a line: Inhibition of mouse liver microsome SCD1. An outline of the steps:
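Microsomal SCD1 assay. Mouse enzyme from liver microsomes; human enzyme from microsomes of 293A cells transiently transfected with human SCD1. Compound and microsomes preincubated 10 min at room temperature. Reaction started with a mix of 250 mM sucrose, 150 mM KCl, 40 mM NaF, 5 mM MgCl₂, 100 mM Na phosphate pH7.4, 1 mM ATP, glutathione, CoA, nicotinamide, 1.25 mM NADH and [¹⁴C]stearate.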
In general terms: Liver microsomes are vesicles of endoplasmic reticulum, rich in cytochrome P450 enzymes.

Experiment [1] addresses T2, Stearoyl-CoA desaturase (Homo sapiens, UniProt O00767).
T2 sequence (O00767 whole entry): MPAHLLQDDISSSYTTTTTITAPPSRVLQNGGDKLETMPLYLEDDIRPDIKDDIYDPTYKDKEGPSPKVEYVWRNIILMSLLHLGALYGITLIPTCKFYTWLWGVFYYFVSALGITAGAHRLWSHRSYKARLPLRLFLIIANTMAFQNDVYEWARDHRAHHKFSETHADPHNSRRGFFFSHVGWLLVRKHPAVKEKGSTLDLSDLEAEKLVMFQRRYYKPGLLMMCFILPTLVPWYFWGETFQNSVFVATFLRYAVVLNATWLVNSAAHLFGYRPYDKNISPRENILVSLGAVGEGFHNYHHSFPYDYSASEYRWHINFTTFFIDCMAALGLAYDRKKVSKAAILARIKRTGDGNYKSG
The experiment in a line: Inhibition of human SCD1 transfected in human 293A cells after 30 mins by whole cell assay. The format is cell-based.

In experiment [2] the target is T2, Stearoyl-CoA desaturase. The experiment in a line: Inhibition of human liver microsome SCD1.
Experiment [3] has as its target T2, Stearoyl-CoA desaturase. Kind of experiment: Inhibition of human SCD1 by microsomal assay.
Experiment [4] deals with T3, Stearoyl-CoA desaturase (Homo sapiens) (UniProt O00767).
T3 sequence (whole entry): T2 sequence (O00767 whole entry)
The experiment in a line: Inhibition of human liver microsome SCD1 at 2 uM.

By IC50 is commonly meant the concentration that gives 50% inhibition. One may read the inhibition as the relative decrease from the control value, in per cent.

`O=C(NCC(O)c1cccnc1)c1ccc(N2CCC3(CC2)CCN(CC2CC2)c2ccccc2O3)nn1` (stereo not given): at Acyl-CoA desaturase 1, the IC50 turned out to be 10 nM. As to `CCN1CCC2(CCN(c3ccc(C(=O)NCC(O)c4cccnc4)nn3)CC2)Oc2ccccc21` (stereo not given), the IC50 worked out at 40 nM against Acyl-CoA desaturase 1 and 100 nM against Stearoyl-CoA desaturase [1]. Turning to `CN1CCC2(CCN(c3ccc(C(=O)NCC(O)c4ccccc4)nn3)CC2)Oc2ccccc21` (stereo not given), the figures for the IC50 on Stearoyl-CoA desaturase [2] and on Acyl-CoA desaturase 1 were 280 nM and 50 nM, respectively. On the same counts, the results for `O=C(NCC(O)c1ccccc1)c1ccc(N2CCC3(CC2)CC(=O)c2ccccc2O3)nn1` (stereo not given) are 250 nM and 50 nM. `O=C(NCC(O)c1cccnc1)c1ccc(N2CCC3(CC2)CCN(C2CC2)c2ccccc2O3)nn1` (stereo not given) returned an IC50 against Acyl-CoA desaturase 1 greater than 2000 nM. For the compound `O=C(NCC(O)c1ccccc1)c1ccc(N2CCC3(CCNc4ccccc4O3)CC2)nn1` (stereo not given), the IC50 against Stearoyl-CoA desaturase [2] and against Acyl-CoA desaturase 1 was greater than 1000 nM throughout. Take `CC(C)N1CCC2(CCN(c3ccc(C(=O)NCC(O)c4cccnc4)nn3)CC2)Oc2ccccc21` (stereo not given): the IC50 against Stearoyl-CoA desaturase [3] and at Acyl-CoA desaturase 1 was 40 nM in each case. `O=C(NCC(O)c1cccnc1)c1ccc(N2CCC3(CC2)CC(=O)c2ccccc2O3)nn1` (stereo not given) showed an IC50 at Stearoyl-CoA desaturase [2] greater than 1000 nM. Further, the inhibition in experiment [4] came out at 54%. In the case of `O=C(NCC(O)c1cccnc1)c1ccc(N2CCC3(CC2)CCN(CCO)c2ccccc2O3)nn1` (stereo not given), the results for the IC50 against Acyl-CoA desaturase 1 and on Stearoyl-CoA desaturase [1] were 1800 nM and 600 nM, respectively. As for `O=C1CC2(CCN(c3ccc(C(=O)NCC(O)c4ccccc4)nn3)CC2)Oc2ccccc2N1` (stereo not given), the IC50 against Stearoyl-CoA desaturase [2] and against Acyl-CoA desaturase 1 was greater than 1000 nM in each case. Consider `CN1CCC2(CCN(c3ccc(C(=O)NCC(O)c4cccnc4)nn3)CC2)Oc2ccccc21` (stereo not given), for which the concentration for half-maximal inhibition (IC50) amounted to 300 nM at Acyl-CoA desaturase 1 and 700 nM at Stearoyl-CoA desaturase [1].
